In ChEMBL document CHEMBL2331224 (J Med Chem, 2013):
Calls of active or inactive are those of the source. The calls are words filed in the database; no cut-off is given here.

Experiments:
[1] = target: T1, Retinoic acid receptor RXR-alpha (Homo sapiens) (UniProt P19793); experiment: Transactivation of RXRalpha (unknown origin) expressed in COS1 cells at 0.1 uM after 18 hrs by luciferase reporter gene assay relative to bexarotene; type: cell-based; conditions: COS-1
T1 sequence (whole entry): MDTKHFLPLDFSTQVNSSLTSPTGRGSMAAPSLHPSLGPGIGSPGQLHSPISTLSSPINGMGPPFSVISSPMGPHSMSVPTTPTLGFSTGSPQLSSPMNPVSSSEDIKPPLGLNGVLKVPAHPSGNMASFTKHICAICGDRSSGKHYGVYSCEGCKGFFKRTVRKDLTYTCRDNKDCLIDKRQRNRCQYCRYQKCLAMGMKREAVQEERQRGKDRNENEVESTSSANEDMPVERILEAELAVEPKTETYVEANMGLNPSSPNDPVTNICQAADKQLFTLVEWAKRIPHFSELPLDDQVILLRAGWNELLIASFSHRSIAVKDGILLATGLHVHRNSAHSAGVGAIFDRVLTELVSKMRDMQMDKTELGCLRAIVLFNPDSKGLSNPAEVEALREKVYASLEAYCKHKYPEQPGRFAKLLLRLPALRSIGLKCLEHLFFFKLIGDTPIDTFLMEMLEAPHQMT
How it was run: (§1)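 COS-1 cells in DMEM with 10% FBS at 37 °C, 5% CO2, transfected with RXRα, an RXR-response-element luciferase reporter and a SEAP background vector. Cells were seeded at about 2.0 × 10⁴ per well with compound (DMSO below 1%) for 18 h. Luciferase was normalized to SEAP and expressed relative to 1 μM reference RXR full agonist as 100%. EC50 came from full dose-response curves. Triplicates, at least three experiments.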

[2] = test system: Mus musculus; experiment: Toxicity in ICR mouse assessed as weight gain at 30 mg/kg/day, po for 7 days relative to control; type: organism-based; set-up: route oral; conditions: in vivo, 168 h
How it was run: (§2)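 Male ICR mice, 6−7 weeks old, four per cage, grouped by body weight. Oral 30 mg/kg or vehicle (1% ethanol/0.5% CMC in water, 10 mL/kg) once daily for 7 days, body weight recorded daily. After overnight fasting, mice were weighed under ether, and liver was removed and weighed. Serum was analysed on a dry-chemistry analyser for TG, TCHO, ALP, CRE, BUN and other markers. n = 7−23, ANOVA.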

[3] = target: T2, Retinoic acid receptor alpha (Homo sapiens) (UniProt P10276); experiment: Transactivation of RARalpha (unknown origin) by luciferase reporter gene assay relative to Am80
T2 sequence (whole entry): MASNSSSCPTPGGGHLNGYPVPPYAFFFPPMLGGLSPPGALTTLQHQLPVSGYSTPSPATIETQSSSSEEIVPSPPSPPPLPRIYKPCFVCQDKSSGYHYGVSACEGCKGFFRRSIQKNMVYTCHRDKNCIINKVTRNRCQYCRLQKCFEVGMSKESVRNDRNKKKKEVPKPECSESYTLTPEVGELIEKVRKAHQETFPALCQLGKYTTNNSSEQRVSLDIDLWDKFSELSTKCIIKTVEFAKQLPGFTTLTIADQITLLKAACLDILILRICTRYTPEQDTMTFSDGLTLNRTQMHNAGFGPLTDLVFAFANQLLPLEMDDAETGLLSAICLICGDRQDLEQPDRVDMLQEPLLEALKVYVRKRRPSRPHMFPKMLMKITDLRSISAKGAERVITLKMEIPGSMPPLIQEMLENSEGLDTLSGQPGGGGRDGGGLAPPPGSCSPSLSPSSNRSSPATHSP

[4] = test system: Mus musculus; experiment: Toxicity in ICR mouse assessed as change in renal function parameters at 30 mg/kg/day, po for 7 days; type: organism-based; set-up: route oral; conditions: in vivo, 168 h; how it was run: as §2
[5] = test system: Mus musculus; experiment: Toxicity against KKAy mouse assessed as total cholesterol level at 10 mg/kg/day, po for 14 days (reference value: 153.2 +/- 11.1 mg/dL); type: organism-based; set-up: route oral; conditions: in vivo, 336 h
[6] = target: T3, Retinoic acid receptor RXR-alpha (Homo sapiens, UniProt P19793); experiment: Partial agonist activity at RXRalpha (unknown origin) expressed in COS1 cells after 18 hrs by luciferase reporter gene assay; type: cell-based, COS-1; how it was run: as §1
T3 sequence (P19793 whole entry): T1 sequence (whole entry)

- Efficacy [1]: 21%
- Activity [3]: Active
- EC50 [6]: 15 nM
Compound: Cc1cc2c(cc1-n1c(C(F)(F)F)nc3cc(C(=O)O)ccc31)C(C)(C)CCC2(C)C
- Activity [2]: Non-toxic
- Activity [4]: Non-toxic
- Activity [5]: 155.3 mg/dL
